Laboratory results taken from ChEMBL document CHEMBL1152892, “Synthesis and biological evaluation of 3,6-disubstituted [1,2,4]triazolo[3,4-b][1,3,4]thiadiazole derivatives as a novel class of potential anti-tumor agents” (Eur J Med Chem, 2009).
The source made the active and inactive calls. No cut-off for these calls is given here.

How the values were obtained:
[1] = molecular target: Cyclin-dependent kinase 1/cyclin B1 (Homo sapiens, UniProt P06493); experiment: Inhibition of CDK1/Cyclin B; assay type: protein-complex assay
[2] = molecular target: Cyclin-dependent kinase 2 (Homo sapiens, UniProt P24941); experiment: Inhibition of CDK2/Cyclin A
[3] = Inhibition of CDK4/Cyclin D
[4] = system: MCF7; experiment: Antitumor activity against human MCF7 cells assessed as cell growth at 10 uM after 48 hrs by sulforhodamine B assay; assay type: functional; conditions: MCF7, 48 h, read-out: Activity
Summary of the method: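 NCI primary screen, single concentration 10^-5 M against MCF7, NCI-H460 and SF-268. Cells in RPMI 1640 with 5% FBS and 2 mM L-glutamine, seeded at 5000–40,000 cells/well by cell type, preincubated 24 h at 37 °C. Compound added at time zero, then 48 h incubation (5% CO2, 100% humidity). Growth read by sulforhodamine B optical density, reported as growth percentage.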

[5] = system: CCRF-CEM; experiment: Cytotoxicity against human CCRF-CEM cells after 48 hrs by sulforhodamine B assay; assay type: functional
Summary of the method: (§1)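 NCI human tumor panel. Cells in RPMI 1640 with 5% FBS and 2 mM L-glutamine, 5000–40,000 cells/well by growth characteristics, 24 h preincubation at 37 °C. Compound added at time zero at five 10-fold dilutions, top concentration agent-dependent. Incubated 48 h (5% CO2, 100% humidity), then sulforhodamine B stain and plate-reader OD. GI50 and TGI are the concentrations giving 50% and total growth inhibition, in µM.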

[6] = (§2) Cytotoxicity against human […] cells after 48 hrs by sulforhodamine B assay; assay type: functional; summary of the method: as §1
[7] = system: SR; experiment: Cytotoxicity against human SR cells after 48 hrs by sulforhodamine B assay; assay type: functional; summary of the method: as §1
[8] = system: HOP-62; experiment: Cytotoxicity against human HOP62 cells after 48 hrs by sulforhodamine B assay; assay type: functional; conditions: for GI50: HOP-62, 48 h; summary of the method: as §1
[9] = system: HOP-92; experiment: Cytotoxicity against human HOP92 cells after 48 hrs by sulforhodamine B assay; assay type: functional; conditions: HOP-92, 48 h; summary of the method: as §1
[10] = system: NCI-H226; experiment: Cytotoxicity against human NCI-H226 cells after 48 hrs by sulforhodamine B assay; assay type: functional; conditions: for GI50: NCI-H226, 48 h; summary of the method: as §1
[11] = system: NCI-H322M; experiment: Cytotoxicity against human NCI-H322M cells after 48 hrs by sulforhodamine B assay; assay type: functional; summary of the method: as §1
[12] = system: HCC 2998; experiment: Cytotoxicity against human HCC2998 cells after 48 hrs by sulforhodamine B assay; assay type: functional; summary of the method: as §1
[13] = system: HCT-116; experiment: Cytotoxicity against human HCT116 cells after 48 hrs by sulforhodamine B assay; assay type: functional; conditions: HCT-116, 48 h; summary of the method: as §1
[14] = system: KM12; experiment: Cytotoxicity against human KM12 cells after 48 hrs by sulforhodamine B assay; assay type: functional; conditions: for GI50: KM12, 48 h; summary of the method: as §1
[15] = system: SF-268; experiment: Cytotoxicity against human SF268 cells after 48 hrs by sulforhodamine B assay; assay type: functional; summary of the method: as §1
[16] = system: SF-539; experiment: Cytotoxicity against human SF539 cells after 48 hrs by sulforhodamine B assay; assay type: functional; summary of the method: as §1
[17] = system: LOX IMVI; experiment: Cytotoxicity against human LOXIMVI cells after 48 hrs by sulforhodamine B assay; assay type: functional; summary of the method: as §1
[18] = system: UACC-62; experiment: Cytotoxicity against human UACC62 cells after 48 hrs by sulforhodamine B assay; assay type: functional; summary of the method: as §1
[19] = system: OVCAR-3; experiment: Cytotoxicity against human OVCAR-3 cells after 48 hrs by sulforhodamine B assay; assay type: functional; summary of the method: as §1
[20] = system: OVCAR-4; experiment: Cytotoxicity against human OVCAR4 cells after 48 hrs by sulforhodamine B assay; assay type: functional; summary of the method: as §1
[21] = system: A498; experiment: Cytotoxicity against human A498 cells after 48 hrs by sulforhodamine B assay; assay type: functional; summary of the method: as §1
[22] = system: ACHN; experiment: Cytotoxicity against human ACHN cells after 48 hrs by sulforhodamine B assay; assay type: functional; summary of the method: as §1
[23] = system: CAKI-1; experiment: Cytotoxicity against human Caki1 cells after 48 hrs by sulforhodamine B assay; assay type: functional; summary of the method: as §1
[24] = system: TK-10; experiment: Cytotoxicity against human TK10 cells after 48 hrs by sulforhodamine B assay; assay type: functional; summary of the method: as §1
[25] = system: MCF7; experiment: Cytotoxicity against human MCF7 cells after 48 hrs by sulforhodamine B assay; assay type: functional; summary of the method: as §1
[26] = Cytotoxicity against human Hs 578T cells after 48 hrs by sulforhodamine B assay; assay type: functional; summary of the method: as §1
[27] = system: HCT-116; experiment: Antitumor activity against human HCT116 cells xenografted in nude mouse; assay type: functional, cell-based
[28] = system: RPMI8266; experiment: as §2; assay type: functional; summary of the method: as §1
[29] = system: SNB-75; experiment: Cytotoxicity against human SNB75 cells after 48 hrs by sulforhodamine B assay; assay type: functional; summary of the method: as §1
[30] = system: BT-549; experiment: Cytotoxicity against human BT549 cells after 48 hrs by sulforhodamine B assay; assay type: functional; conditions: BT-549, 48 h; summary of the method: as §1
[31] = system: HCT-15; experiment: Cytotoxicity against human HCT15 cells after 48 hrs by sulforhodamine B assay; assay type: functional; summary of the method: as §1

Chain of Cyclin-dependent kinase 1/cyclin B1 (P06493 whole entry): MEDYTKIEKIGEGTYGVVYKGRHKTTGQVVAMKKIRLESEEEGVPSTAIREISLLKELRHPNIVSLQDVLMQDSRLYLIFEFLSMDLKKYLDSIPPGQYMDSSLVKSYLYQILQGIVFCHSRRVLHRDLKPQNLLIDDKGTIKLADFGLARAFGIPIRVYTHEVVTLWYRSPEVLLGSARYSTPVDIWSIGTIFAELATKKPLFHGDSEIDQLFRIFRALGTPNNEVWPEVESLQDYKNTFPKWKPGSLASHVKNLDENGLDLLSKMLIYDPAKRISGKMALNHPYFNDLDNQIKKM
Chain of Cyclin-dependent kinase 1/cyclin B1 (P14635 whole entry, further chain): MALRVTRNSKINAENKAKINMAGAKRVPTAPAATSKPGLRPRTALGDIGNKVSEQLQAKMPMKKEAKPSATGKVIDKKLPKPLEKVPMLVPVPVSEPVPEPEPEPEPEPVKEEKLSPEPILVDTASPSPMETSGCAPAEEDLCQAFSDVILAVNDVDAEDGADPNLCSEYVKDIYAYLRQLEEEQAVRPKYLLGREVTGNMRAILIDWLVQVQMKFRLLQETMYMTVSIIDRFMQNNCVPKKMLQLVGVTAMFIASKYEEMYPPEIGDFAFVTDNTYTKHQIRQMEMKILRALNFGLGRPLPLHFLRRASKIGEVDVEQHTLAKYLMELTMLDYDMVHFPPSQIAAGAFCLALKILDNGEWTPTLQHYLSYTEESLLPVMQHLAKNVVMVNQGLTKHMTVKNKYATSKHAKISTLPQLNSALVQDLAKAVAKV

Nc1nc(O)c(Cc2nn3c(Cc4ccccc4)nnc3s2)s1
IC50 [1]: > 120 µM | IC50 [2]: 14 µM | IC50 [3]: > 48 µM

Cc1nnc2sc(NN)nn12
IC50 [1]: 22 µM | IC50 [2]: 11 µM | IC50 [3]: > 120 µM

Sc1nn2c(Cc3ccccc3)nnc2s1
IC50 [1]: 25 µM | IC50 [2]: 23 µM | IC50 [3]: 37 µM

NNc1nn2c(Cc3ccccc3)nnc2s1
IC50 [1]: > 120 µM | IC50 [2]: > 28 µM | IC50 [3]: > 48 µM

Nc1ccc(-c2nn3c(COc4ccc(Cl)cc4)nnc3s2)cc1
IC50 [1]: 6.5 µM | IC50 [2]: 0.33 µM | IC50 [3]: 2.1 µM | growth at 10 µM [4]: 128% | GI50 [5]: 10 µM | GI50 [6]: 77.6 µM | GI50 [7]: 91.2 µM | GI50 [8]: 20.4 µM | GI50 [9]: 97.7 µM | GI50 [10]: 7.24 µM | pGI50 [11]: inactive | pGI50 [12]: inactive | GI50 [13]: 34.7 µM | GI50 [14]: > 100 µM | GI50 ([15]; SF-268, 48 h): 46.8 µM | GI50 ([16]; SF-539, 48 h): 34.7 µM | pGI50 [17]: inactive | pGI50 [18]: inactive | pGI50 [19]: inactive | pGI50 [20]: inactive | pGI50 [21]: inactive | GI50 [22]: 53.7 µM | GI50 ([23]; CAKI-1, 48 h): 49 µM | GI50 ([24]; TK-10, 48 h): 85.1 µM | GI50 ([25]; MCF7, 48 h): 40.7 µM | GI50 [26]: 87.1 µM | Activity [27]: inactive

Cc1nnc2sc(SCc3ccccc3)nn12
IC50 [1]: > 48 µM | IC50 [2]: 16 µM | IC50 [3]: > 120 µM

Cc1nnc2sc(SSc3nn4c(C)nnc4s3)nn12
IC50 [1]: 6.8 µM | IC50 [2]: 23 µM | IC50 [3]: 11 µM

Sc1nn2c(COc3ccc(Cl)cc3)nnc2s1
IC50 [1]: 0.9 µM | IC50 [2]: 0.4 µM | growth at 10 µM [4]: 0% | GI50 [5]: 97.7 µM | pGI50 [28]: inactive | GI50 [7]: 95.5 µM | pGI50 [8]: inactive | GI50 [9]: 79.4 µM | GI50 [10]: 89.1 µM | pGI50 [11]: inactive | pGI50 [12]: inactive | GI50 [13]: > 100 µM | pGI50 [14]: inactive | pGI50 [15]: inactive | pGI50 [16]: inactive | pGI50 [29]: inactive | pGI50 [17]: inactive | pGI50 [18]: inactive | GI50 ([19]; OVCAR-3, 48 h): 81.3 µM | pGI50 [20]: inactive | pGI50 [21]: inactive | pGI50 [22]: inactive | pGI50 [23]: inactive | pGI50 [24]: inactive | pGI50 [25]: inactive | GI50 [26]: 87.1 µM | GI50 [30]: 79.4 µM

Cc1nnc2sc(-c3ccc(N)cc3)nn12
IC50 [1]: > 120 µM | IC50 [2]: 0.57 µM | IC50 [3]: > 120 µM | growth at 10 µM [4]: 119% | pGI50 [5]: inactive | pGI50 [28]: inactive | pGI50 [7]: inactive | GI50 [8]: 87.1 µM | pGI50 [10]: inactive | pGI50 [11]: inactive | pGI50 [12]: inactive | pGI50 [31]: inactive | GI50 [14]: > 100 µM | pGI50 [15]: inactive | pGI50 [16]: inactive | GI50 ([29]; SNB-75, 48 h): 21.4 µM | pGI50 [17]: inactive | pGI50 [18]: inactive | pGI50 [19]: inactive | pGI50 [20]: inactive | pGI50 [21]: inactive | pGI50 [22]: inactive | pGI50 [23]: inactive | pGI50 [25]: inactive | GI50 [26]: 89.1 µM | GI50 [30]: > 100 µM

Cc1nnc2sc(S)nn12
IC50 [1]: 19 µM | IC50 [2]: 6.8 µM | IC50 [3]: 23 µM

c1ccc(Cc2nnc3sc(SSc4nn5c(Cc6ccccc6)nnc5s4)nn23)cc1
IC50 [1]: 5.3 µM | IC50 [2]: 15 µM | IC50 [3]: 25 µM

CCSc1nn2c(C)nnc2s1
IC50 [1]: > 120 µM | IC50 [2]: 11 µM | IC50 [3]: 14 µM
